For data set [1], the target named is Prostaglandin G/H synthase 1 (Homo sapiens) (UniProt P23219). The following applies: at 100 µM.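 Also: recombinant human COX-1 enzyme, activity read out as PGE2 production.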
For data set [2], the target named is CYP2C9 (Homo sapiens, UniProt P11712). Nature of the data set: Metabolic stability in presence of human recombinant CYP2C9 at 1 uM after 30 mins. The class given is ADME. Summed up:
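Recombinant human CYP2C9 (Bactosomes), 5 pmol per reaction, in […] buffer pH 7.4 with 1 mM NADPH. Compound 1 µM, added in acetonitrile (2.5% final). 10 min preincubation at 37 °C, reaction started with NADPH, sampled at 0 and 30 min, stopped with ice-cold acetonitrile. Parent remaining quantified by LC/MS/MS as % metabolized. Run in duplicate.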

The target of data set [3] is T1, Prostaglandin G/H synthase 2 (Homo sapiens) (UniProt P35354).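 Also: recombinant enzyme assay, activity read out as PGE2 generation.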
T1 sequence (whole entry): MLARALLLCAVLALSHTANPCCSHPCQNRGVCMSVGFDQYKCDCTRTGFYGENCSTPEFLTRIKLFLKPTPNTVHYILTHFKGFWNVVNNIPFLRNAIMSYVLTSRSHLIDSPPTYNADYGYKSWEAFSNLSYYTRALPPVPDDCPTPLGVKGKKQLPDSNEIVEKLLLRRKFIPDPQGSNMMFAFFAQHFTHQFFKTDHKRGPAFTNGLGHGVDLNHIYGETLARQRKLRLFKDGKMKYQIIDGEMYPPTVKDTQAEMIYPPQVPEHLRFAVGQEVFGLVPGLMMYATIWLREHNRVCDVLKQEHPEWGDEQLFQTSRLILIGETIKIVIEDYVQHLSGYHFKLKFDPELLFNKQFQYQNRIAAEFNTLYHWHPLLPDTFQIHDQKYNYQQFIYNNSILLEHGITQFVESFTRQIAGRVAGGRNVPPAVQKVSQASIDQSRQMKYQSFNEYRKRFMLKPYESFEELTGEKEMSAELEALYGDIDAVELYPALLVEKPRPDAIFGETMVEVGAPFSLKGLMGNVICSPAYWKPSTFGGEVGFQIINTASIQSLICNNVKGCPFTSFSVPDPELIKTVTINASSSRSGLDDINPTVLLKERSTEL
The following applies: at 100 µM.

Sequence of Prostaglandin G/H synthase 1 (Homo sapiens) (P23219 whole entry): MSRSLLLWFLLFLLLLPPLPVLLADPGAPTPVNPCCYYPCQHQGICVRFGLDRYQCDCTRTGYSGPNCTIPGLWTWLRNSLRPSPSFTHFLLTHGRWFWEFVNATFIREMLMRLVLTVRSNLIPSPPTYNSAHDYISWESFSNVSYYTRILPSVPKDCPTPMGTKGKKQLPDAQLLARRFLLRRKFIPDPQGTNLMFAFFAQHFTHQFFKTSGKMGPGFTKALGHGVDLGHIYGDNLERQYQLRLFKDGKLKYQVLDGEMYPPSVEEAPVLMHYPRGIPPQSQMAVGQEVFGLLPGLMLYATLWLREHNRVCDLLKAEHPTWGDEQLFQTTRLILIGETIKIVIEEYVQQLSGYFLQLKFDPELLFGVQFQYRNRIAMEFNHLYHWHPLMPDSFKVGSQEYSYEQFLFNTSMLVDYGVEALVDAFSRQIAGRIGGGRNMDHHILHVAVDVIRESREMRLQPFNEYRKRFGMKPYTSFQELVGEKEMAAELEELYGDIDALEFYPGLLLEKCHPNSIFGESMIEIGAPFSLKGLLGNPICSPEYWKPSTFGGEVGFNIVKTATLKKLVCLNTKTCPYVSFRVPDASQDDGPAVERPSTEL
Sequence of CYP2C9 (P11712 whole entry): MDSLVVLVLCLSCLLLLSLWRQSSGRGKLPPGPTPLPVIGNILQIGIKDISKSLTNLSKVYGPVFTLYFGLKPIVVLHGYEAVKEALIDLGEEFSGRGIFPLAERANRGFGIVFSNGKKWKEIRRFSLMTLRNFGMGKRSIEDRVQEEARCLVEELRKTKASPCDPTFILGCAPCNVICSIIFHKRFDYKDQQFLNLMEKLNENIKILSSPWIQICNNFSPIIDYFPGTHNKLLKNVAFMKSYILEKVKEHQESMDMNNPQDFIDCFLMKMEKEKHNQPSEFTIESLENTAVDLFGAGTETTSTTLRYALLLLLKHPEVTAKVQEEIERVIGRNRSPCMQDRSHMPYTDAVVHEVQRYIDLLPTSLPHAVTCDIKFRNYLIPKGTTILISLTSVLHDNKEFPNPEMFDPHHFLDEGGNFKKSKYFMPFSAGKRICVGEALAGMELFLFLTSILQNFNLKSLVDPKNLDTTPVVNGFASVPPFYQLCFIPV

In general, inhibition refers to how much of the control response was suppressed. Lower therefore signals a response near the control. Take `O=C(O)Cc1ccc(-n2nc(C(F)(F)F)cc2-c2ccc(C(F)(F)F)cc2)cc1`: the values for the inhibition in data set [1] and in data set [3] were 96% and 93%, respectively. The metabolized at 0.5 h, 1 µM in data set [2] was 4%.

For the compound `NS(=O)(=O)c1ccc(-n2nc(C(F)(F)F)cc2-c2ccc(C(F)(F)F)cc2)cc1`, in data set [2], the metabolized at 0.5 h, 1 µM came out at 0%.

As for `Cc1ccc(-c2cc(C(=O)O)nn2-c2ccc(S(N)(=O)=O)cc2)cc1`, the inhibition in data set [1] worked out at 66%; in data set [3] it was 43%. For the same compound, the metabolized at 0.5 h, 1 µM in data set [2] was 61%.

Consider `Cc1ccc(-c2cc(-c3ccccc3)nn2-c2ccc(S(N)(=O)=O)cc2)cc1`, for which the inhibition in data set [1] is 100%; in data set [3] it was 92%. For the same compound, in data set [2], the metabolized at 0.5 h, 1 µM was 49%.

`Cc1ccc(-c2cc(C(F)(F)F)nn2-c2ccc(CC(=O)O)cc2)cc1`: the inhibition in data set [1] turned out to be 88%; in data set [3] it was 95%. For the same compound, in data set [2], the metabolized at 0.5 h, 1 µM amounted to 10%.

As for `CCOC(=O)c1ccc(-n2nc(C(F)(F)F)cc2-c2ccc(C(F)(F)F)cc2)cc1`, the inhibition in data set [1] came out at 55%; in data set [3] it was 96%. Further, the metabolized at 0.5 h, 1 µM in data set [2] stood at 2%.

With `Cc1ccc(-c2cc(C(F)(F)F)nn2-c2ccc(S(N)(=O)=O)cc2)cc1` [CELECOXIB], in data set [2], the metabolized at 0.5 h, 1 µM came to 94%.

Consider `CCOC(=O)c1ccc(-n2nc(C(F)(F)F)cc2-c2ccc(C)cc2)cc1`, for which the figures for the inhibition in data set [1] and in data set [3] were 55% and 87%, respectively. The metabolized at 0.5 h, 1 µM in data set [2] is 88%.

In the case of `O=C(O)c1ccc(-n2nc(C(F)(F)F)cc2-c2ccc(C(F)(F)F)cc2)cc1`, the inhibition in data set [1] was 28%; in data set [3] it was 6%. Besides, the metabolized at 0.5 h, 1 µM in data set [2] was 29%.

Take `Cc1ccc(-c2cc(C(F)(F)F)nn2-c2ccc([S+](C)[O-])cc2)cc1` (stereo unspecified): the inhibition in data set [1] turned out to be 82%; in data set [3], 99%. In addition, the metabolized at 0.5 h, 1 µM in data set [2] stood at 48%.

As to `Cc1ccc(-c2cc(C(F)(F)F)nn2-c2ccc(C(=O)O)cc2)cc1`, the inhibition amounted to 67% in data set [1] and 26% in data set [3]. Moreover, the metabolized at 0.5 h, 1 µM in data set [2] worked out at 29%.

Regarding `Cc1ccc(-c2cc(C(F)(F)F)nn2-c2ccc(S(C)(=O)=O)cc2)cc1`, the inhibition in data set [1] was 99%; in data set [3], 92%. In data set [2], the metabolized at 0.5 h, 1 µM turned out to be 81%.

In the case of `CSc1ccc(-n2nc(C(F)(F)F)cc2-c2ccc(C)cc2)cc1`, the inhibition in data set [1] was determined as 95%; in data set [3], 99%. The metabolized at 0.5 h, 1 µM in data set [2] was determined as 87%.

Take `Cc1ccc(-c2cc(C(F)(F)F)nn2-c2ccc(C)cc2)cc1`: the metabolized at 0.5 h, 1 µM in data set [2] worked out at 30%.

These data come from ChEMBL document CHEMBL1148764, “CYP2C9 structure-metabolism relationships: optimizing the metabolic stability of COX-2 inhibitors” (J Med Chem, 2007).
